# Results published in ChEMBL document CHEMBL1152384, “First steps in the direction of synthetic, allosteric, direct inhibitors of thrombin and factor Xa” (Bioorg Med Chem Lett, 2009).
# Calls of active or inactive are those of the source. No cut-off for these calls is given here.
# Experiments:
# [1] = biological target: Prothrombin (Homo sapiens) (UniProt P00734); assay: Inhibition of human thrombin assessed as residual activity at < 4.3 mM by spectrophotometry
# Summary of the method: (§1)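 Thrombin activity read spectrophotometrically as the initial rate of hydrolysis of the chromogenic substrate Spectrozyme TH, with and without benzofuran inhibitor. Residual activity is expressed relative to the uninhibited enzyme.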
# [2] = biological target: Coagulation factor X (Homo sapiens) (UniProt P00742); assay: Inhibition of human factor 10a assessed as residual activity at < 4.3 mM by spectrophotometry
# Summary of the method: (§2)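 Factor Xa activity followed by spectrophotometric measurement of the initial rate of hydrolysis of the chromogenic substrate S-2772, with and without benzofuran inhibitor. Residual activity is taken relative to the uninhibited enzyme.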
# [3] = biological target: Prothrombin (Homo sapiens) (UniProt P00734); assay: Inhibition of human thrombin assessed as residual activity at 2.9 mM by spectrophotometry; summary of the method: as §1
# [4] = biological target: Coagulation factor X (Homo sapiens) (UniProt P00742); assay: Inhibition of human factor 10a assessed as residual activity at […] by spectrophotometry; summary of the method: as §2
# [5] = biological target: Prothrombin (Homo sapiens) (UniProt P00734); assay: Inhibition of human thrombin assessed as residual activity at 400 uM by spectrophotometry; summary of the method: as §1
# [6] = biological target: Coagulation factor X (Homo sapiens) (UniProt P00742); assay: Inhibition of human factor 10a assessed as residual activity at 2.6 mM by spectrophotometry; summary of the method: as §2
# [7] = biological target: Prothrombin (Homo sapiens) (UniProt P00734); assay: Inhibition of human thrombin assessed as residual activity at 4.3 mM by spectrophotometry; summary of the method: as §1
# [8] = biological target: Coagulation factor X (Homo sapiens) (UniProt P00742); assay: Inhibition of human factor 10a assessed as decrease in catalytic rate per uM of S-2772 hydrolysis at 2.6 mM by Michaelis-Menten analysis relative to control
# Summary of the method: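 Factor Xa kinetics: initial rates of S-2772 hydrolysis measured spectrophotometrically at pH 7.4 and 25 °C over a range of substrate levels, with and without inhibitor. The hyperbolic dependence of rate on substrate was fitted to obtain KM and VMAX. Catalytic rate was compared with the inhibitor-free reaction.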
# Chain of Coagulation factor X (Homo sapiens) (P00742 41-179 limits assumed): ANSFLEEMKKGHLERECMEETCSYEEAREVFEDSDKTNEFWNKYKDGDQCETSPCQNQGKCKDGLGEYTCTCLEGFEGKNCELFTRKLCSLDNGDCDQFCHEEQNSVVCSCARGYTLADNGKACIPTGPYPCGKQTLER
# Chain of Coagulation factor X (Homo sapiens) (P00742 235-488 limits assumed): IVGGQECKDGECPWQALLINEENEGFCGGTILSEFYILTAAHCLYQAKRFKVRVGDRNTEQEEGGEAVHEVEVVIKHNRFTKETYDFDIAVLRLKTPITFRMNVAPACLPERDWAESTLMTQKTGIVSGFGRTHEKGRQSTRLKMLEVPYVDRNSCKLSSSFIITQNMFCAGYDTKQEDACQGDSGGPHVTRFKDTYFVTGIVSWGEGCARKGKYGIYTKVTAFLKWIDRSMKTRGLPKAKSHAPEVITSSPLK
SMILES,Activity [1],Activity [2],Activity [3] [%],Activity [4],Activity [5],further results
COc1cc2oc(C)c(CCC(=O)O)c2cc1OS(=O)(=O)O,,,> 40,Active,Active,
CCOC(=O)c1c(C)oc2cc(OS(=O)(=O)O)c(OS(=O)(=O)O)cc12,inactive,inactive,,,,
Cc1oc2cc(O)c(O)cc2c1C(=O)O,,,> 40,Active,Active,
Cc1oc2cc(OS(=O)(=O)O)c(OS(=O)(=O)O)cc2c1C(=O)O,,,> 40,Active,Active,Activity [6]: 75%
COc1cc2oc(C)c(C(=O)O)c2cc1OS(=O)(=O)O,,,> 40,Active,Active,Activity [6]: 42%
COc1cc2oc(C)c(COS(=O)(=O)O)c2cc1OS(=O)(=O)O,inactive,inactive,,,,
CCOC(=O)CCc1c(C)oc2cc(OC)c(OS(=O)(=O)O)cc12,inactive,inactive,,,,
COc1cc2c(C(=O)O)c(C)oc2cc1OS(=O)(=O)O,,,> 40,Active,Active,Activity [7]: Active; Activity [6]: 86%; fold change (FC) [8]: 3.6

# Second part, led by results:
Activity [1],Activity [2],Activity [3] [%],Activity [4],Activity [5],SMILES,further results
inactive,inactive,,,,COc1cc2oc(C)c(CO)c2cc1O,
,,> 40,Active,Active,COc1cc2oc(C)c(C(=O)O)c2cc1O,
,,> 40,Active,Active,COc1cc2oc(C)c(CCC(=O)O)c2cc1O,Activity [6]: > 40%
inactive,inactive,,,,CCOC(=O)c1c(C)oc2cc(OC)c(O)cc12,
inactive,inactive,,,,CCOC(=O)CCc1c(C)oc2cc(OC)c(O)cc12,
inactive,inactive,,,,CCOC(=O)c1c(C)oc2cc(O)c(OC)cc12,
inactive,inactive,,,,CCOC(=O)c1c(C)oc2cc(OC)c(OS(=O)(=O)O)cc12,
inactive,inactive,,,,CCOC(=O)c1c(C)oc2cc(O)c(O)cc12,
inactive,inactive,,,,CCOC(=O)c1c(C)oc2cc(OS(=O)(=O)O)c(OC)cc12,
